In ChEMBL document CHEMBL1914422, “Activation of the c-Jun N-terminal kinase/activating transcription factor 3 (ATF3) pathway characterizes effective arylated diazeniumdiolate-based nitric oxide-releasing anticancer prodrugs” (J Med Chem, 2011):
Calls of active or inactive are those of the source. The rule behind the calls is not given here.

Tests used:
NCI-H1703 [1] = assay: Antiproliferative activity against human NCI-H1703 cells after 72 hrs by MTT assay; format: functional, cell-based; details: NCI-H1703, 72 h
How it was run: (§1)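 Compounds (10 mM DMSO stocks, final DMSO ≤0.1%) added at increasing concentrations in PBS, incubated 72 h at 37 °C. MTT read-out, six repeats per concentration, at least two independent experiments.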

[2] = Chemical stability of the compound in aqueous phosphate buffered saline assessed as half life at pH 7.4 in presence of 4 mM glutathione; format: physicochemical; details: gsh
NCI-H441 = assay: Antiproliferative activity against human NCI-H441 cells after 72 hrs by MTT assay; format: functional, cell-based; details: NCI-H441, 72 h; how it was run: as §1
[3] = Activation of JNK phosphorylation at Thr183 and Tyr185 in human NCI-H1703 cells at 1 uM within 30 mins by Western blot analysis; format: cell-based
NCI-H2122 = assay: Antiproliferative activity against human NCI-H2122 cells after 72 hrs by MTT assay; format: functional, cell-based; details: NCI-H2122, 72 h; how it was run: as §1
[4] = Antiproliferative activity against human NCI-H1944 cells after 72 hrs by MTT assay; format: functional, cell-based; details: NCI-H1944, 72 h; how it was run: as §1
[5] = Antiproliferative activity against human NCI-H1373 cells after 72 hrs by MTT assay; format: functional, cell-based; details: NCI-H1373, 72 h; how it was run: as §1
[6] = Activation of JNK phosphorylation in human NCI-H1703 cells assessed as ATF2 phosphorylation at Thr71 at 1 uM pretreated for 30 mins by Western blot analysis in presence of JNK inhibitor 1,9-pyrazoloanthrone; format: cell-based
How it was run: (§2)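 Before compound exposure (1 μM), H1703 cells received the JNK inhibitor 1,9-pyrazoloanthrone at 50 μM for 30 min. Phosphorylated JNK, ATF2 and c-jun, and ATF3 protein, then detected by Western blot. Representative blots shown.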

Mus musculus [7] = assay: Induction of JNK phosphorylation in human NCI-H1703 cells xenografted NCr nu/nu Charles river mouse tumor assessed as increase in ATF3 protein level at 6 umol/kg, iv administered 3 times a week for 3 weeks by immunohistochemical analysis; format: functional, organism-based
NCI-H1703 [8] = assay: Induction of apoptosis in human NCI-H1703 cells assessed as caspase 3 cleavage at 1 uM pretreated with ATF3 siRNA for 48 hrs before compound challenge measured after 8 hrs by Western blot analysis; format: functional, cell-based
How it was run: (§3)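 H1703 cells at 60% confluence transfected with ATF3 siRNA, nonsilencing siRNA or reagent only (mock). After 48 h, cells treated with 1 μM compound or equal-volume DMSO for 8 h, then lysed. Western blots probed for ATF3, cleaved PARP p85 and cleaved caspase-3, with β-actin as loading control.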

NCI-H1703 [9] = assay: Induction of apoptosis in human NCI-H1703 cells assessed as caspase 7 activation after 1 to 6 hrs by Western blot analysis; format: functional, cell-based
NCI-H1703 [10] = assay: Induction of apoptosis in human NCI-H1703 cells assessed as PARP cleavage after 1 to 6 hrs by Western blot analysis; format: functional, cell-based
[11] = Activation of JNK phosphorylation in human NCI-H1703 cells assessed as increase in ATF3 mRNA level at 5 uM after 1.5 hrs by quantitative real-time PCR analysis relative to control; format: cell-based
How it was run: (§4)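 Cells were H1703 treated with compound or DMSO control. Total RNA was isolated and residual genomic DNA removed. ATF3 mRNA was measured by quantitative RT-PCR with β-actin as internal control. Reported as mean ± SE.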

[12] = Activation of JNK phosphorylation in human NCI-H1703 cells assessed as ATF2 phosphorylation at Thr71 at 1 uM by Western blot analysis; format: cell-based
How it was run: (§5)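 Lysates immunoblotted with phospho-specific antibodies against SEK1/MKK4, SAPK/JNK, ATF2 and c-jun. Membranes reprobed for total SAPK/JNK as loading control. Representative blots shown.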

Mus musculus [13] = assay: Induction of JNK phosphorylation in human NCI-H1703 cells xenografted NCr nu/nu Charles river mouse tumor at 6 umol/kg, iv administered 3 times a week for 3 weeks by immunohistochemical analysis; format: functional, organism-based
[14] = Activation of JNK phosphorylation in human NCI-H1703 cells assessed as c-jun phosphorylation at Ser63 at 1 uM pretreated for 30 mins by Western blot analysis in presence of JNK inhibitor 1,9-pyrazoloanthrone; format: cell-based; how it was run: as §2
NCI-H1703 [15] = assay: Antitumor activity against human NCI-H1703 cells xenografted in athymic NCr Charles river nu/nu mouse assessed as reduction of tumor weight at 6 umol/kg, iv administered 3 times a week for 3 weeks relative to vehicle treated control; format: functional; set-up: scale not given: the % may be the effect or the level left
How it was run: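 H1703 cells (5×10^6) injected s.c. into the flank of 7-week-old female athymic NCr-nu/nu mice. Dosing began once tumors reached at least 2×2×2 mm (typically 4 weeks). Body weight recorded before each injection. Mice sacrificed 2 h after the last dose and tumors excised and weighed. 13–15 mice/group; Mann-Whitney test; mean ± SE.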

NCI-H1703 [16] = assay: Induction of apoptosis in human NCI-H1703 cells assessed as caspase 3 activation after 1 to 6 hrs by Western blot analysis; format: functional, cell-based
[17] = Activation of JNK phosphorylation at Thr183 and Tyr185 in human NCI-H1703 cells at 1 uM pretreated for 1 hr measured after 30 mins by Western blot analysis in presence of ROS scavenger tiron
[18] = Activation of JNK phosphorylation in human NCI-H1703 cells assessed as increase in ATF3 protein level at 1 uM within 2 hrs by Western blot analysis in presence of JNK inhibitor 1,9-pyrozoloanthrone; format: cell-based; how it was run: as §2
NCI-H1703 [19] = assay: Antitumor activity against human NCI-H1703 cells xenografted in athymic NCr Charles river nu/nu mouse assessed as reduction of tumor growth at 6 umol/kg, iv administered 3 times a week for 3 weeks relative to vehicle treated control; format: functional, organism-based
How it was run: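 H1703 xenografts (5×10^6 cells s.c., flank) in 7-week-old female athymic NCr-nu/nu mice, treated from tumor size ≥2×2×2 mm. Mice killed 2 h after the last dose; tumors excised and weighed. 13–15 mice/group; Mann-Whitney test against vehicle.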

Mus musculus [20] = assay: Toxicity in human NCI-H1703 cells xenografted athymic NCr nu/nu Charles river mouse assessed as change in body weight at 6 umol/kg, iv administered 3 times a week for 3 weeks (reference value: 22.5 +/- 0.4g); format: organism-based; details: in vivo, 504 h
[21] = Activation of JNK phosphorylation in human NCI-H1703 cells assessed as increase in ATF3 protein level at 1 uM within 2 hrs by Western blot analysis; format: cell-based
NCI-H1703 [22] = assay: Antitumor activity against human NCI-H1703 cells xenografted in NCr nu/nu Charles river mouse assessed as tissue death in tumor at 6 umol/kg, iv administered 3 times a week for 3 weeks by H and E staining method relative to control; format: functional, organism-based
How it was run: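 Female athymic NCr-nu/nu mice, 7 weeks old, received 5×10^6 H1703 cells s.c. in the flank. Tumors excised 2 h after the last dose, H&E stained, and scored for areas of cell death against vehicle controls.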

NCI-H1703 [23] = assay: Induction of apoptosis in human NCI-H1703 cells assessed as apoptotic cells at 1 uM after 6 hrs by FACS analysis (reference value: 0.05%); format: functional
NCI-H1703 [24] = assay: Cell cycle arrest in human NCI-H1703 cells assessed as accumulation at G2 phase at 1 uM after 6 hrs by FACS analysis (reference value: 8%); format: functional
[25] = Activation of JNK phosphorylation in human NCI-H1703 cells assessed as c-jun phosphorylation at Ser63 at 1 uM by Western blot analysis; format: cell-based; how it was run: as §5
[26] = target: T1, Dual specificity mitogen-activated protein kinase kinase 4 (Homo sapiens) (UniProt P45985); assay: Activation of SEK1 phosphorylation at Thr261 in human NCI-H1703 cells at 1 uM by Western blot analysis; format: cell-based; how it was run: as §5
T1 sequence (whole entry): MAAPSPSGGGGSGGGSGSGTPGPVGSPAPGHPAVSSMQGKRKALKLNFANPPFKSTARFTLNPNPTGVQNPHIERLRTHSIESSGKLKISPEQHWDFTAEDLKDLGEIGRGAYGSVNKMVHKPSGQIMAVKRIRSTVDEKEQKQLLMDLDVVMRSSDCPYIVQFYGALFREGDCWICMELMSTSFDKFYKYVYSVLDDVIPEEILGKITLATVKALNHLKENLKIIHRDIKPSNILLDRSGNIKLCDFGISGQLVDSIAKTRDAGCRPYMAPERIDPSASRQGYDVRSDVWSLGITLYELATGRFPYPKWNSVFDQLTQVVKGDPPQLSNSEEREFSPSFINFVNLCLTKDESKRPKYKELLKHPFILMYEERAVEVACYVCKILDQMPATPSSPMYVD

NCI-H1703 [27] = assay: Upregulation of ATF3 expression in human NCI-H1703 cells at 1 uM pretreated with ATF3 siRNA for 48 hrs before compound challenge measured after 8 hrs by Western blot analysis; format: functional, cell-based; how it was run: as §3
[28] = Activation of JNK phosphorylation in human NCI-H1703 cells assessed as increase in ATF3 mRNA level at 1 uM after 1.5 hrs by quantitative real-time PCR analysis relative to control; format: cell-based; how it was run: as §4
NCI-H1703 [29] = assay: Induction of apoptosis in human NCI-H1703 cells assessed as PARP p85 cleavage at 1 uM pretreated with ATF3 siRNA for 48 hrs before compound challenge measured after 8 hrs by Western blot analysis; format: functional, cell-based; how it was run: as §3
[30] = Activation of JNK phosphorylation in human NCI-H1703 cells assessed as increase in ATF3 protein level at 1 uM by Western blot analysis; format: cell-based

CCOC(=O)N1CCCN(/[N+]([O-])=N/Oc2cc(OC)c([N+](=O)[O-])cc2[N+](=O)[O-])CC1
IC50 (NCI-H1703 [1]): 1820 nM | t1/2 [2]: 59.6 min | IC50 (NCI-H441): 3150 nM | Activity [3]: inactive | IC50 (NCI-H2122): 10 µM | IC50 [4]: > 10 µM | IC50 [5]: 3080 nM

CCOC(=O)N1CCN(/[N+]([O-])=N/Oc2ccc([N+](=O)[O-])cc2[N+](=O)[O-])CC1
Activity [6]: inactive | Activity (Mus musculus [7]): Active | Activity (NCI-H1703 [8]): inactive | Activity (NCI-H1703 [9]): Active | Activity (NCI-H1703 [10]): Active | IC50 (NCI-H1703 [1]): 570 nM | fold change (FC) [11]: 10 | Activity [12]: Active | Activity (Mus musculus [13]): Active | Activity [14]: inactive | Activity (NCI-H1703 [15]): 49% | Activity (NCI-H1703 [16]): Active | IC50 (NCI-H441): 940 nM | Activity [3]: Active | Activity [17]: inactive | IC50 (NCI-H2122): 3.17 µM | Activity [18]: inactive | growth inhibition (GI) (NCI-H1703 [19]): Active | Activity (Mus musculus [20]): 24.9 g | Activity [21]: Active | Activity (NCI-H1703 [22]): Active | Activity (NCI-H1703 [23]): 14.4% | Activity (NCI-H1703 [24]): 37% | Activity [25]: Active | Activity [26]: Active | Activity (NCI-H1703 [27]): inactive | fold change (FC) [28]: 8 | IC50 [4]: > 10 µM | Activity (NCI-H1703 [29]): inactive | IC50 [5]: 860 nM | Activity [30]: tde
